High-throughput results deposited in PubChem BioAssay by several laboratories.
Only some compounds are listed: those with a hit (about 2.6% of all), similar ones and a draw of the others.
UCH37 DUB inh: inhibitors of human deubiquitinating enzyme UCH37. Q9Y5K5. inhibition, % (concentration not given with the values). purified proteasome/UCH37, Ub-AMC cleavage fluorescence. 330,000 compounds, 0.33% hits;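 active = mean inhibition over replicate wells above about 20%, limit read from the data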;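 note: 0% = compound-free wells with enzyme and 100% = wells lacking proteasome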
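Material: Human UCH37 enzyme supplied as purified proteasome complex | Schedule: 30 min preincubation with enzyme, 25 min cleavage at room temperature | Detection: AMC fluorescence 355/460 nm | Measure: % inhibition of Ub-AMC cleavage fluorescence | Controls: Wells without proteasome as full block, compound-free enzyme plus substrate as uninhibited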
SIRT5 inh: sirtuin-5 (human) deacylase inhibition | Purified SirT5, succinyl-peptide AMC, trypsin-coupled fluorescence | inhibition, % at 15 µM | 330,000 compounds, 1.1% hits; in the data active = inhibition above about 15%
Casp6 inh: inhibitors of human caspase-6. P55212. AID 686996. 350,000 compounds, 0.53% hits. purified caspase-6, Z-VEID-R110 cleavage fluorescence. inhibition, % at 12.5 µM;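 active = mean inhibition across replicates at least about 35%, with every replicate also reaching that limit, limit read from the data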;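 note: 0% = median of neutral control wells and 100% = no fluorescence left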
Target sequence (P55212 24-179 limits assumed): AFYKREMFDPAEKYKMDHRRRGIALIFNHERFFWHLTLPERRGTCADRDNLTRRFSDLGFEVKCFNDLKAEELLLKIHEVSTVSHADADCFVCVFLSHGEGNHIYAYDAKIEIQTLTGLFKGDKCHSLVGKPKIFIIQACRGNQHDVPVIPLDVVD
Target sequence (P55212 194-293 limits assumed): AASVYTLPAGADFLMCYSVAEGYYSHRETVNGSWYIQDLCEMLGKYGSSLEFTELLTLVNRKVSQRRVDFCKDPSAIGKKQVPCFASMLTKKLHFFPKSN
NSD2 HMT inh: blocks human histone methyltransferase NSD2; AID 743445; inhibition, % at 12.5 µM; O96028; 310,000 compounds, 0.54% hits; NSD2 peptide methylation, AlphaScreen, 120 min; in the data active = inhibition above about 50%
FGF22 binding: binders of recombinant human FGF22 by thermal shift; Q9HCT0; AID 651658; SYPRO orange fluorescence; percent of sucrose octasulfate shift, DMSO zero; activity (Tm shift, normalised), % at 9.99 µM; 340,000 compounds, 1.5% hits;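 active = mean Tm shift, scaled 0 neutral to 100 positive control, at about 1.3% or above, every replicate too, limit read from the data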
Target sequence (Q9HCT0 whole entry, looked up): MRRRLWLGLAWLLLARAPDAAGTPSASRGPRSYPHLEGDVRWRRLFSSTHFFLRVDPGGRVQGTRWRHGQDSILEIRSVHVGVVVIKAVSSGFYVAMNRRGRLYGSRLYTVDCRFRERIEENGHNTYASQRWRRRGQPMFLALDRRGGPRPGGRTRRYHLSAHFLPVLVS
* marks the source's active call; other numbers are inactive results; x = no result given.

SMILES	UCH37 DUB inh	SIRT5 inh	Casp6 inh	NSD2 HMT inh	FGF22 binding
Cc1noc(C)c1NC(=O)NCC[C@@H]1CC[C@H](NC(=O)Cc2cccnc2)[C@H](CO)O1	x	4	-74	x	0
COc1cccc(NC(=O)Nc2ccc3c(c2)C(=O)N(C)[C@H]2CC[C@H](CC(=O)O)O[C@H]2CO3)c1	x	x	x	x	0
COc1ccccc1NC(=O)N1C[C@@H](C)[C@H](OC)CN(C)C(=O)c2cc(NC(=O)c3cc(C)on3)ccc2OC[C@H]1C	x	x	x	x	0
CNC(=S)N1N=C(c2ccc(C)cc2)CC1c1ccc(N(C)C)cc1 (stereo not given)	-1	-2	-2	-2	44*
Cc1ccc(-n2c3c(cc(C(=O)NCC(=O)c4ccccc4)c2=O)C(=O)CCC3)cc1	-9	-2	1	0	0
CCn1c(C)[n+](Cc2ccccc2)c2ccc(C(=O)OC)cc21	2	-1	-2	-3	43*
C[C@@H]1CN([C@@H](C)CO)C(=O)c2cc(C3=CCCCC3)cnc2O[C@H]1CN(C)C(=O)Cc1cccnc1	x	-3	2	x	0
O=C(C[C@H]1CC[C@@H](NC(=O)C2CCC2)[C@@H](CO)O1)NC1CCC1	x	-1	7	x	0
CN1C(=O)C(O)(c2sc(N)nc2-c2ccccc2)c2ccccc21 (stereo not given)	1	21*	0	-1	x
O=C(C[C@@H]1CC[C@@H](NC(=O)CCN2CCCCC2)[C@H](CO)O1)NCc1ccc(Cl)c(Cl)c1	x	-4	-5	x	0
COc1ccccc1NC(=O)N1CCN(c2ccc(F)cc2)CC1	1	x	x	x	x
C[C@H](CO)N1C[C@H](C)[C@H](CN(C)C(=O)Nc2ccc(F)cc2)OCCCC[C@H](C)Oc2ccc(NC(=O)Nc3ccc(C(F)(F)F)cc3)cc2C1=O	x	0	0	x	1.3*
O=C(Nc1ccccc1)NN(C(=O)CCl)c1ccccc1	2	1	50*	6	0
COCc1cc(CN2CCN(Cc3ccsc3)C(CCO)C2)ccc1OC (stereo not given)	0	-3	-3	1	43*
CC(=NNC(=O)c1nnn(-c2nonc2N)c1CSc1ccccc1)c1cccnc1	0	x	x	x	x
CCN1C(=O)/C(=C/c2cn(-c3ccccc3)nc2-c2cccnc2)SC1=S	5	-3	-5	0	0
O=C(c1ccncc1)N1N=C(C2CC2)CC1(O)C(F)(F)F (stereo not given)	1	-2	0	1	0
O=C(COC(=O)c1ccc([N+](=O)[O-])o1)Nc1ccc(N2CCOCC2)cc1	17	-3	34	2	0
COC(=O)c1ccc([C@H]2C=C(C(=O)O)O[C@@H](OCCCCO)C2)cc1	x	4	5	x	0
CCOC(=O)N1CCN(C(=O)C2CCN(S(=O)(=O)c3ccc(C)cc3)CC2)CC1	3	x	x	-3	x
O=C1CC(=O)NC(SCC(=O)Nc2ccccc2[N+](=O)[O-])=N1	10	-3	41*	x	0
Cc1c(NC(=O)c2ccc(N(C)S(=O)(=O)c3ccccc3)cc2)c(=O)n(-c2ccccc2)n1C	2	-1	2	-1	43*
COc1ccc(S(=O)(=O)NNC(=O)C2CC(c3cccnc3)=NO2)cc1 (stereo not given)	2	-5	3	2	44*
C[C@H](CO)N1C[C@H](C)[C@H](CN(C)Cc2ccncc2)OCCCC[C@H](C)Oc2ccc(NS(=O)(=O)c3ccccc3)cc2C1=O	x	1	0	x	1
C[C@@H]1CN([C@@H](C)CO)C(=O)c2cccc(N(C)C)c2O[C@@H]1CN(C)C(=O)Nc1ccc2c(c1)OCO2	x	-3	-1	x	0
SMILES	UCH37 DUB inh	SIRT5 inh	Casp6 inh	NSD2 HMT inh	FGF22 binding
O=C(N/C(=C/c1cccs1)C(=O)N1CCOCC1)c1ccccc1	7	-2	-1	-1	44*
O=C(C[C@@H]1C=C[C@@H](NC(=O)CN2CCOCC2)[C@@H](CO)O1)NC1CCCCC1	x	1	1	x	0
O=C(NN=Cc1ccc(O)c([N+](=O)[O-])c1)c1ccncc1	20*	x	x	x	x
CC(=O)Oc1ccc(C2=Cc3ccc(OC(C)=O)cc3OC2C)cc1 (stereo not given)	-13	x	0	0	43*
CCOC(=O)c1c(CS(=O)(=O)c2ccccc2)n(C)c2cc(Br)c(O)cc12	3	18*	-4	-2	0
C[C@@H]1CN([C@@H](C)CO)C(=O)c2c(c3ccccc3n2C)-c2ccccc2CO[C@@H]1CN(C)Cc1cccc2c1OCCCO2	x	25*	1	x	0
O=C(C[C@H]1C[C@H]2c3cc(NC(=O)c4ccc5c(c4)OCO5)ccc3O[C@H]2[C@@H](CO)O1)NCc1cc(F)ccc1F	x	-3	0	x	0
C[C@@H]1CCCCO[C@@H](CN(C)S(=O)(=O)c2cn(C)cn2)[C@H](C)CN([C@@H](C)CO)C(=O)c2cc(NC(=O)c3ccccc3)ccc2O1	x	-1	0	x	0
C[C@H](CO)N1C[C@H](C)[C@@H](CN(C)C(=O)Cc2ccccc2)OCCCC[C@H](C)Oc2ccc(NS(=O)(=O)c3cccs3)cc2C1=O	x	-8	2	x	0
C=CCNC(=O)COc1c(C)ccc(C)c1C	2	23*	-3	1	42
COc1cc(C=NNc2nc3ccccc3s2)cc([N+](=O)[O-])c1O	22*	x	x	x	x
CC(C)CN(C(=O)CN1CCN(c2ccccc2O)CC1)c1c(N)n(CC(C)C)c(=O)[nH]c1=O	-2	-1	1	1	0
O=C(O)c1ccc(-n2cccc2/C=C2/NC(=O)N(c3cccc(Cl)c3)C2=O)cc1	11	14	81*	x	0
CCOc1ccc2nc(NC(=O)CSc3nc(SC)ns3)sc2c1	2	4	1	-1	1.7*
C[C@H](CO)N1C[C@H](C)[C@@H](CN(C)C(=O)Nc2ccccc2)Oc2c(NS(=O)(=O)c3cccs3)cccc2C1=O	1	24*	-1	x	0
CCC(=O)N1CCC2(CC1)CN(Cc1ccccc1Cl)[C@@H](CO)c1c2c2ccc(OC)cc2n1C	x	3	2	x	0
Cc1ccc(S(=O)(=O)N(C)C[C@@H]2Oc3ccc(NC(=O)Nc4ccc(C(F)(F)F)cc4)cc3C(=O)N([C@@H](C)CO)C[C@@H]2C)cc1	x	4	1	x	2.8*
CCCN(C)C[C@@H]1Oc2ncc(C#CCOC)cc2C(=O)N([C@H](C)CO)C[C@@H]1C	x	1	-2	x	0
Cc1ccc2c(c1)c1nnc(SCC(=O)Nc3cccc(Cl)c3C)nc1n2CC(=O)O	7	2	-2	-2	1.7*
C[C@H](CO)N1C[C@H](C)[C@@H](CN(C)C(=O)Nc2ccc(F)cc2)OCCCC[C@H](C)Oc2ccc(NS(=O)(=O)c3cn(C)cn3)cc2C1=O	x	-6	0	x	0
O=C(Oc1cccc(C(=S)N2CCOCC2)c1)c1ccc([N+](=O)[O-])cc1[N+](=O)[O-]	8	101*	-4	-1	0
O=C(Nc1cc(F)ccc1F)N[C@H]1CC[C@H](CC(=O)N2CCc3ccccc3C2)O[C@H]1CO	x	3	-1	x	0
Cc1cccn2c(=O)c(C=O)c(N3CCN(c4ccccc4)CC3)nc12	7	2	3	4	43*
Cn1c(SCC(=O)O)nnc1-c1ccc(NC(=O)c2ccc(Cl)c(Cl)c2)cc1	2	16*	1	0	0
